Results: ChEMBL document CHEMBL4613327, “Sulfonamide Inhibitors of Human Carbonic Anhydrases Designed through a Three-Tails Approach: Improving Ligand/Isoform Matching and Selectivity of Action” (J Med Chem, 2020)

biological target: Carbonic anhydrase 12 (Homo sapiens, UniProt O43570); assay: Inhibition of human CA12 preincubated for 15 mins by stopped-flow CO2 hydration kinetic assay based Cheng-Prusoff equation analysis
Sequence (O43570 whole entry): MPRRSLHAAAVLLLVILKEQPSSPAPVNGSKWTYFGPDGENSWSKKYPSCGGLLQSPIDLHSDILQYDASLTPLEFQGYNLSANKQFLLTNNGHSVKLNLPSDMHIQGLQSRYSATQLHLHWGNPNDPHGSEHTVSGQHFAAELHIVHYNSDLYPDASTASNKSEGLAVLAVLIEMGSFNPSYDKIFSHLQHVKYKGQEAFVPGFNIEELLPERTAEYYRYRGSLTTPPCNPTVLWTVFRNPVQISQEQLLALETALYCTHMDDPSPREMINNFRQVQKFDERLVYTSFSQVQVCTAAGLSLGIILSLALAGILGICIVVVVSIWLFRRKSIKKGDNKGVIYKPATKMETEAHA

Compared with `NS(=O)(=O)c1ccc(CCNCc2ccc3ccccc3c2)cc1`, `CCN(CC)CC(=O)N(CCc1ccc(S(N)(=O)=O)cc1)Cc1ccccc1` is 1.8-fold lower in Ki: 78.6 nM for the first, 43.9 nM for the second.

Going from `NS(=O)(=O)c1ccc(CCN(CCc2ccccc2)C(=O)CN(CCC(=O)O)CCc2ccccc2)cc1` to `N#CCCN(CCc1ccccc1)CC(=O)N(CCc1ccc(S(N)(=O)=O)cc1)Cc1ccc(F)cc1`, the Ki falls from 29.7 nM to 9.8 nM (3-fold).

Going from `CCCCCCN(CCCCCC)CC(=O)N(CCC#N)CCc1ccc(S(N)(=O)=O)cc1` to `CCCCCCN(CCCCCC)CC(=O)N(CCCN)CCc1ccc(S(N)(=O)=O)cc1`, the Ki rises from 8.6 nM to 32.5 nM (3.8-fold).

species: Homo sapiens; assay: Selectivity index, ratio of Ki for inhibition of human CA1 to Ki for inhibition of human CA12
Method in brief: (§1)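 Ratio of Ki values. Each Ki came from stopped-flow CA-catalysed CO2 hydration with recombinant in-house hCA isoforms, phenol red 0.2 mM read at 557 nm, 20 mM Hepes pH 7.5, 20 mM Na2SO4, and CO2 1.7–17 mM. Inhibitor and enzyme were preincubated 15 min at room temperature. Initial rates, less the uncatalysed rate, were fit by nonlinear least squares with Cheng–Prusoff. Mean of ≥3 determinations.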

First: NS(=O)(=O)c1ccc(CCNCc2ccc3ccccc3c2)cc1
Second: CCN(CC)CC(=O)N(CCc1ccc(S(N)(=O)=O)cc1)Cc1ccccc1
The Ratio Ki of the first is lower: 5.8 for the first, 17.9 for the second.

First: NS(=O)(=O)c1ccc(CCN(CCc2ccccc2)C(=O)CN(CCC(=O)O)CCc2ccccc2)cc1
Second: N#CCCN(CCc1ccccc1)CC(=O)N(CCc1ccc(S(N)(=O)=O)cc1)Cc1ccc(F)cc1
The Ratio Ki of the first is lower: 6.9 for the first, 69.8 for the second.

First: CCCCCCN(CCCCCC)CC(=O)N(CCC#N)CCc1ccc(S(N)(=O)=O)cc1
Second: CCCCCCN(CCCCCC)CC(=O)N(CCCN)CCc1ccc(S(N)(=O)=O)cc1
The Ratio Ki of the first is higher: 46 for the first, 13.4 for the second.

biological target: Carbonic anhydrase 2 (Homo sapiens, UniProt P00918); assay: Inhibition of human CA2 preincubated for 15 mins by stopped-flow CO2 hydration kinetic assay based Cheng-Prusoff equation analysis

Going from `NS(=O)(=O)c1ccc(CCNCc2ccc3ccccc3c2)cc1` to `CCN(CC)CC(=O)N(CCc1ccc(S(N)(=O)=O)cc1)Cc1ccccc1`, the Ki falls from 87.1 nM to 8.3 nM (10-fold). The second binds more tightly here.

Compared with `NS(=O)(=O)c1ccc(CCN(CCc2ccccc2)C(=O)CN(CCC(=O)O)CCc2ccccc2)cc1`, `N#CCCN(CCc1ccccc1)CC(=O)N(CCc1ccc(S(N)(=O)=O)cc1)Cc1ccc(F)cc1` is 1.8-fold higher in Ki: 72 nM for the first, 133 nM for the second. The first binds more tightly here.

Going from `CCCCCCN(CCCCCC)CC(=O)N(CCC#N)CCc1ccc(S(N)(=O)=O)cc1` to `CCCCCCN(CCCCCC)CC(=O)N(CCCN)CCc1ccc(S(N)(=O)=O)cc1`, the Ki rises from 52.5 nM to 2920 nM (56-fold). The first binds more tightly here.

species: Homo sapiens; assay: Selectivity index, ratio of Ki for inhibition of human CA2 to Ki for inhibition of human CA12; method in brief: as §1

Going from `NS(=O)(=O)c1ccc(CCNCc2ccc3ccccc3c2)cc1` to `CCN(CC)CC(=O)N(CCc1ccc(S(N)(=O)=O)cc1)Cc1ccccc1`, the Ratio Ki falls from 1.1 to 0.2.

First: NS(=O)(=O)c1ccc(CCN(CCc2ccccc2)C(=O)CN(CCC(=O)O)CCc2ccccc2)cc1
Second: N#CCCN(CCc1ccccc1)CC(=O)N(CCc1ccc(S(N)(=O)=O)cc1)Cc1ccc(F)cc1
The Ratio Ki of the first is lower: 2.4 for the first, 13.6 for the second.

First: CCCCCCN(CCCCCC)CC(=O)N(CCC#N)CCc1ccc(S(N)(=O)=O)cc1
Second: CCCCCCN(CCCCCC)CC(=O)N(CCCN)CCc1ccc(S(N)(=O)=O)cc1
The Ratio Ki of the first is lower: 6.1 for the first, 90 for the second.

species: Homo sapiens; assay: Selectivity index, ratio of Ki for inhibition of human CA2 to Ki for inhibition of human CA4; method in brief: as §1

Compared with `NS(=O)(=O)c1ccc(CCNCc2ccc3ccccc3c2)cc1`, `CCN(CC)CC(=O)N(CCc1ccc(S(N)(=O)=O)cc1)Cc1ccccc1` is lower in Ratio Ki: 0.01 for the first, 0.002 for the second.

`NS(=O)(=O)c1ccc(CCN(CCc2ccccc2)C(=O)CN(CCC(=O)O)CCc2ccccc2)cc1` and `N#CCCN(CCc1ccccc1)CC(=O)N(CCc1ccc(S(N)(=O)=O)cc1)Cc1ccc(F)cc1` are the same in Ratio Ki: 0.03 for the first, 0.03 for the second.

First: CCCCCCN(CCCCCC)CC(=O)N(CCC#N)CCc1ccc(S(N)(=O)=O)cc1
Second: CCCCCCN(CCCCCC)CC(=O)N(CCCN)CCc1ccc(S(N)(=O)=O)cc1
The Ratio Ki of the first is lower: 0.02 for the first, 3.2 for the second.

biological target: Carbonic anhydrase 4 (Homo sapiens, UniProt P22748); assay: Inhibition of human CA4 preincubated for 15 mins by stopped-flow CO2 hydration kinetic assay based Cheng-Prusoff equation analysis
Sequence (P22748 whole entry): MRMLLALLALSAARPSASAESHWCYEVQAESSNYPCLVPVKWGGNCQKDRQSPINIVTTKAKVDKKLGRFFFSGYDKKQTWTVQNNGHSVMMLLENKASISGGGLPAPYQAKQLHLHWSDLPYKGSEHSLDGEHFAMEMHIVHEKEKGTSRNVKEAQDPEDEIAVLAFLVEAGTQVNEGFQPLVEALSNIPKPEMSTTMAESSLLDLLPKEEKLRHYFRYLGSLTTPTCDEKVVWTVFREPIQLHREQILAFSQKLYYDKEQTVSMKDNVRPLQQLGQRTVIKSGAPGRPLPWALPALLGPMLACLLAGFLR

Compared with `NS(=O)(=O)c1ccc(CCNCc2ccc3ccccc3c2)cc1`, `CCN(CC)CC(=O)N(CCc1ccc(S(N)(=O)=O)cc1)Cc1ccccc1` is 1.5-fold lower in Ki: 6250 nM for the first, 4150 nM for the second. The second binds more tightly here.

First: NS(=O)(=O)c1ccc(CCN(CCc2ccccc2)C(=O)CN(CCC(=O)O)CCc2ccccc2)cc1
Second: N#CCCN(CCc1ccccc1)CC(=O)N(CCc1ccc(S(N)(=O)=O)cc1)Cc1ccc(F)cc1
The Ki of the first is 1.8-fold lower: 2330 nM for the first, 4130 nM for the second.

Compared with `CCCCCCN(CCCCCC)CC(=O)N(CCC#N)CCc1ccc(S(N)(=O)=O)cc1`, `CCCCCCN(CCCCCC)CC(=O)N(CCCN)CCc1ccc(S(N)(=O)=O)cc1` is 3.8-fold lower in Ki: 3480 nM for the first, 914 nM for the second.

species: Homo sapiens; assay: Selectivity index, ratio of Ki for inhibition of human CA4 to Ki for inhibition of human CA12; method in brief: as §1

First: NS(=O)(=O)c1ccc(CCNCc2ccc3ccccc3c2)cc1
Second: CCN(CC)CC(=O)N(CCc1ccc(S(N)(=O)=O)cc1)Cc1ccccc1
The Ratio Ki of the first is lower: 79.5 for the first, 94.5 for the second.

First: NS(=O)(=O)c1ccc(CCN(CCc2ccccc2)C(=O)CN(CCC(=O)O)CCc2ccccc2)cc1
Second: N#CCCN(CCc1ccccc1)CC(=O)N(CCc1ccc(S(N)(=O)=O)cc1)Cc1ccc(F)cc1
The Ratio Ki of the first is lower: 78.5 for the first, 422 for the second.

First: CCCCCCN(CCCCCC)CC(=O)N(CCC#N)CCc1ccc(S(N)(=O)=O)cc1
Second: CCCCCCN(CCCCCC)CC(=O)N(CCCN)CCc1ccc(S(N)(=O)=O)cc1
The Ratio Ki of the first is higher: 404 for the first, 28.1 for the second.

species: Homo sapiens; assay: Selectivity index, ratio of Ki for inhibition of human CA1 to Ki for inhibition of human CA2; method in brief: as §1

Going from `NS(=O)(=O)c1ccc(CCNCc2ccc3ccccc3c2)cc1` to `CCN(CC)CC(=O)N(CCc1ccc(S(N)(=O)=O)cc1)Cc1ccccc1`, the Ratio Ki rises from 5.3 to 94.8.

Going from `NS(=O)(=O)c1ccc(CCN(CCc2ccccc2)C(=O)CN(CCC(=O)O)CCc2ccccc2)cc1` to `N#CCCN(CCc1ccccc1)CC(=O)N(CCc1ccc(S(N)(=O)=O)cc1)Cc1ccc(F)cc1`, the Ratio Ki rises from 2.8 to 5.1.

Going from `CCCCCCN(CCCCCC)CC(=O)N(CCC#N)CCc1ccc(S(N)(=O)=O)cc1` to `CCCCCCN(CCCCCC)CC(=O)N(CCCN)CCc1ccc(S(N)(=O)=O)cc1`, the Ratio Ki falls from 7.5 to 0.2.

species: Homo sapiens; assay: Selectivity index, ratio of Ki for inhibition of human CA1 to Ki for inhibition of human CA4; method in brief: as §1

First: NS(=O)(=O)c1ccc(CCNCc2ccc3ccccc3c2)cc1
Second: CCN(CC)CC(=O)N(CCc1ccc(S(N)(=O)=O)cc1)Cc1ccccc1
The Ratio Ki of the first is lower: 0.07 for the first, 0.2 for the second.

Going from `NS(=O)(=O)c1ccc(CCN(CCc2ccccc2)C(=O)CN(CCC(=O)O)CCc2ccccc2)cc1` to `N#CCCN(CCc1ccccc1)CC(=O)N(CCc1ccc(S(N)(=O)=O)cc1)Cc1ccc(F)cc1`, the Ratio Ki rises from 0.09 to 0.2.

Going from `CCCCCCN(CCCCCC)CC(=O)N(CCC#N)CCc1ccc(S(N)(=O)=O)cc1` to `CCCCCCN(CCCCCC)CC(=O)N(CCCN)CCc1ccc(S(N)(=O)=O)cc1`, the Ratio Ki rises from 0.1 to 0.5.

biological target: Carbonic anhydrase 1 (Homo sapiens, UniProt P00915); assay: Inhibition of human CA1 preincubated for 15 mins by stopped-flow CO2 hydration kinetic assay based Cheng-Prusoff equation analysis
Sequence (P00915 whole entry): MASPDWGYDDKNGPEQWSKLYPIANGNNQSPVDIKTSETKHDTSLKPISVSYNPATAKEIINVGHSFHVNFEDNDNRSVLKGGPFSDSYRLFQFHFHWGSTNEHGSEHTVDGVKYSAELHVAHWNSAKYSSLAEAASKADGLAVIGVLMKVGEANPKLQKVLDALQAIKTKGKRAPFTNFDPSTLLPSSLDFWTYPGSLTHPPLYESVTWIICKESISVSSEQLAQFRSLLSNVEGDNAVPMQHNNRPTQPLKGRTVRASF

Compared with `NS(=O)(=O)c1ccc(CCNCc2ccc3ccccc3c2)cc1`, `CCN(CC)CC(=O)N(CCc1ccc(S(N)(=O)=O)cc1)Cc1ccccc1` is 1.7-fold higher in Ki: 458 nM for the first, 787 nM for the second. The first binds more tightly here.

Going from `NS(=O)(=O)c1ccc(CCN(CCc2ccccc2)C(=O)CN(CCC(=O)O)CCc2ccccc2)cc1` to `N#CCCN(CCc1ccccc1)CC(=O)N(CCc1ccc(S(N)(=O)=O)cc1)Cc1ccc(F)cc1`, the Ki rises from 203 nM to 676 nM (3.3-fold). The first binds more tightly here.

`CCCCCCN(CCCCCC)CC(=O)N(CCC#N)CCc1ccc(S(N)(=O)=O)cc1` and `CCCCCCN(CCCCCC)CC(=O)N(CCCN)CCc1ccc(S(N)(=O)=O)cc1` are within 1.5-fold of each other in Ki: 396 nM for the first, 436 nM for the second.
